# Screening data from PubChem.
# Rows were chosen to be rich in hits. Some 1.3% of all compounds tested hit in one or more screens of this group.
# Dynein transport: inhibitors of GR-EGFP nuclear translocation, primary screen, dynein cargo transport inhibitor project, imaging, high-content, 3617.4 mouse cells; hit rate 0.47% among 220,000; test concentration mostly 20 µM; stimulated with dexamethasone, 1 µM; active compounds read low; z-score, hits read low;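 active = plate z-score of nuclear minus cytoplasmic receptor signal below a set negative limit, without overly bright fluorescence or cell loss, cut at about -3.5 in these data, passing the limit was not always enough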;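 note: z-score of nuclear minus cytoplasmic ring GR-EGFP intensity difference per well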
#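 medium = tetracycline-free induction medium containing charcoal-stripped FBS | probe or stimulus = dexamethasone, 1.0 µM final | timing = 48 h induction, then 1 h compound, then 30 min agonist, 37 °C | detection = automated 10x imaging of fixed Hoechst-stained cells | read-out basis = nuclear versus cytoplasmic GR-EGFP signal, averaged per well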
# TbHK1 inh: Trypanosoma brucei hexokinase 1 inhibitors, primary screen, biochemical, G6PDH-coupled NADH absorbance, MLSCN library; hit rate 0.11% among 220,000; AID 1430, 2008; inhibition, % at 10 µM; hexokinase 1 [Trypanosoma brucei]; recombinant TbHK1, G6PDH-coupled NADH A340;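 active = inhibition of 50% or more in the single-dose primary screen; inactive = inhibition below 50%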
# S1P4 antagonist: S1P4 receptor antagonists, primary screen, cell-based; hit rate 0.26% among 220,000; AID 1510, 2009; inhibition, % at 4.98 µM; Sphingosine 1-phosphate receptor 4 (Homo sapiens), O95977; S1P4-expressing cells, antagonist mode, reporter read-out; in the data active = inhibition above about 29%
# Target sequence (O95977 whole entry, looked up): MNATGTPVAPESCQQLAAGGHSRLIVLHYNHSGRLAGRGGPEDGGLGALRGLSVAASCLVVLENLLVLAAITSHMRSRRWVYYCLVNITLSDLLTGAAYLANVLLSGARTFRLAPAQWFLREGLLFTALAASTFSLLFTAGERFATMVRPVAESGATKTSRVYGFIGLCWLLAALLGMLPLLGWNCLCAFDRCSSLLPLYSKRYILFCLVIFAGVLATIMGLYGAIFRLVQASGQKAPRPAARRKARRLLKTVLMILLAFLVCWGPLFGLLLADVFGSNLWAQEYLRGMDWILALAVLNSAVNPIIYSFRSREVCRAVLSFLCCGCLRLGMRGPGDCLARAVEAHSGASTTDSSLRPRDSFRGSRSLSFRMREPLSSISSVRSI
# S1P3 antag-1: S1P3 receptor antagonists, primary screen, cell-based; CHO S1P3 NFAT-BLA reporter, FRET fluorescence, antagonist mode; hit rate 0.27% among 170,000; inhibition, % at 4.98 µM; AID 485, 2006;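 active = inhibition above the plate cutoff, the mean inhibition of test wells on that plate plus 3 SD, cut at about 28% in these data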;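 note: cells challenged with S1P at its EC80 of 0.8 µM; blue over green emission ratio from cleaved BLA substrate after 4 h stimulation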
# Calb biofilm kill: clotrimazole potentiators killing C. albicans biofilm, primary screen, 4-compound mixtures; C. albicans biofilm persisters + clotrimazole, fluorescence viability; primary screen in compound mixtures of four per well; hit rate 0.02% among 120,000; inhibition, % at 7.6 µM;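 active = inhibition above 30.3% in the primary screen of four-compound pools, then above 30% when the compound was retested; inconclusive = passed the primary limit but could not be retested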;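 note: compounds exposed to preformed 24 h biofilms for 48 h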
#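 Test system: C. albicans CAF4-2 wild-type biofilms; buffer or medium: RPMI/MOPS medium, pH 7.0; schedule: 24 h biofilm formation, then 48 h compound exposure, 37 °C; detection: Alamar Blue fluorescence; measure: percent inhibition of biofilm viability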
# S1P4 ag: S1P4 receptor agonists, primary screen, cell-based | Sphingosine 1-phosphate receptor 4 (Homo sapiens), O95977 | AID 1509, 2009 | activation, % at 4.98 µM | S1P4-expressing cell line, agonist reporter assay | hit rate 0.35% among 220,000; in the data active = activation above about 11%
# S1P3 antag-2: S1P3 receptor antagonists, retest, confirmation, cell-based; CHO S1P3 NFAT-BLA reporter, FRET, antagonist mode; shares compounds with S1P3 antag-1; inhibition, % at 4.98 µM; hit rate 30% among 240; AID 1429, 2008;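 active = inhibition above the hit threshold that was computed for the earlier primary screen, cut at about 30% in these data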
# Dynein inh conf: dynein cargo transport inhibitors, GR-EGFP translocation, confirmation, imaging, high-content imaging, GR-EGFP cells | shares compounds with Dynein transport | 3617.4 GR-EGFP nuclear translocation imaging, dexamethasone-induced | calls only at 20 µM | hit rate 69% among 1,000 | AID 463116, 2010;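 active = inhibition of receptor movement into the nucleus at or above a set limit in both runs, with normal cell brightness and cell count; inconclusive = limit reached in only one run, brightness and count normal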;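 note: dexamethasone at 1 µM final in well for 30 min; nuclear minus cytoplasmic GR-EGFP mean intensity difference in channel 2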
# S1P4 antag cf: S1P4 receptor antagonists, human, confirmation, cell-based; hit rate 71% among 520; AID 1524, 2009; inhibition, % at 4.98 µM; S1P4-expressing cell line, antagonist mode, reporter read-out; shares compounds with S1P4 antagonist; in the data active = inhibition above about 30%
# S1P1 antag: S1P1 receptor antagonists, human, counter-screen for S1P4 antagonist project, cell-based | shares compounds with S1P4 antagonist | cell-based S1P1 antagonist counterscreen, inhibition | inhibition, % at 4.98 µM | hit rate 37% among 520; in the data active = inhibition above about 40%;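 note: receptor stimulated with S1P near its EC80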
# A number is an active result; n = inactive; u = inconclusive; x = no result given; + = active, no number.
SMILES,Dynein transport,TbHK1 inh,S1P4 antagonist,S1P3 antag-1,Calb biofilm kill,S1P4 ag,others
CC(C)[C@H]1C(=O)O[C@H](C(C)C)C(=O)N(C)[C@@H](C(C)C)C(=O)O[C@H](C(C)C)C(=O)N(C)[C@@H](C(C)C)C(=O)O[C@H](C(C)C)C(=O)N1C,n,n,n,70,n,n,S1P3 antag-2=75
CC(=O)OC(C)(C)/C=C/C(=O)[C@](C)(O)[C@H]1[C@H](O)C[C@@]2(C)[C@@H]3CC=C4[C@H](C[C@H](O)C(=O)C4(C)C)[C@]3(C)C(=O)C[C@]12C,-3.7,n,67,74,n,n,S1P3 antag-2=90;Dynein inh conf=u
O=C(CCCN1CCC2(CC1)C(=O)NCN2c1ccccc1)c1ccc(F)cc1,n,n,n,68,n,n,S1P3 antag-2=59
CC(C)n1cc(C(=O)N(CC(=O)NC2CCCC2)Cc2ccccc2)cn1,n,n,n,n,x,n,
O=C1C2CCCN2C(c2cccc(Cl)c2)N1c1ccccn1 (centres undefined),n,n,n,n,x,n,
Nc1cc(Cl)c2nonc2c1[N+](=O)[O-],-4.2,n,n,n,n,n,
C=C1C(=O)O[C@@H]2C[C@@H](C)[C@@H]3C=CC(=O)[C@@]3(C)[C@@H](O)[C@H]12,-3.6,n,x,x,n,x,
COc1ccc(/C=C2/C(=O)NC(=O)N(c3ccccc3)C2=O)cc1CN1C(=O)c2ccccc2C1=O,n,n,n,n,n,n,
Oc1c(Br)cc(Br)cc1Oc1ccc(Br)cc1Br,n,n,n,n,n,n,
CC[n+]1c(/C=C/C=C/c2ccc(N(C)C)cc2)sc2ccccc21,-3.7,n,n,n,n,n,Dynein inh conf=+
C=CCN1C(=O)CSc2ccc(C(=O)N3CCC4(CC3)OCCO4)cc21,n,n,n,n,x,n,
c1ccc2nc(OCCN3CC3)ccc2c1,n,n,n,n,n,n,
Cc1ccc(OCC(=O)N2CCN(Cc3ccc([N+](=O)[O-])cc3)CC2)cc1,n,n,n,n,n,n,
CC(=O)c1c(O)n(-c2cccc(Cl)c2)c(=O)[nH]c1=O (tested in a mixture with another compound),n,n,n,n,n,n,
CC(C)n1c(O)c(C2c3cc(Cl)ccc3Oc3[nH]c(=O)n(C(C)C)c(=O)c32)c(=O)[nH]c1=O (centres undefined),-5.3,n,35,n,n,n,Dynein inh conf=+
O=C1NC(=S)N(Cc2ccco2)C(=O)/C1=C\c1cccs1,n,81,n,n,n,n,
COCCOC(=O)c1c(C)n(C)c2ccc(OC(=O)N(C)C)cc12,n,n,n,x,x,n,
CCCn1nc2ccccc2c1P(=O)(N1CCOCC1)N1CCOCC1,n,n,n,106,x,n,
O=C1NC(=O)N(Cc2ccc(F)cc2)C(=O)/C1=C\c1ccc([N+](=O)[O-])s1,-5,n,n,n,n,n,
Cc1c(NP(=S)(C(C)(C)C)C(C)(C)C)c(=O)n(-c2ccccc2)n1C,n,n,n,n,n,n,
CCN(CC)c1ccc(/C=C/[N+](=O)[O-])cc1,-4.2,n,n,n,n,n,Dynein inh conf=+
CCn1nc(-c2cccs2)nc2c(=O)n(C)c(=O)nc1-2,x,x,x,106,x,x,
CC[C@@]1(O)C(=O)OCc2c1cc1n(c2=O)Cc2cc3ccccc3nc2-1,n,n,n,59,n,n,S1P3 antag-2=70
Cc1ccc(-n2c(O)c(C=NCCC3=CCCCC3)c(=O)[nH]c2=O)cc1,n,n,n,n,n,n,
NC(=S)c1cn(C2OC(CO)C(O)C2O)c2ncnc(N)c12 (centres undefined),n,n,100,86,n,n,S1P3 antag-2=105;S1P4 antag cf=112;S1P1 antag=94
SMILES,Dynein transport,TbHK1 inh,S1P4 antagonist,S1P3 antag-1,Calb biofilm kill,S1P4 ag,others
C=CCn1c(O)c(C(CC)=NC2CC2)c(=O)[nH]c1=O,n,n,n,x,x,n,
CCn1nc(/C=C/c2ccccc2)nc2c(=O)n(C)c(=O)nc1-2,n,n,n,75,n,n,S1P3 antag-2=109
Cc1cc(Cl)ccc1OCC(=O)N1CCN(C)CC1,n,n,n,n,x,n,
C[C@@H]1C[C@H]2OC(=O)C3(CO3)[C@H]2[C@H](O)[C@]2(C)C(=O)C3OC3[C@@H]12 (some centres undefined),n,n,x,x,n,x,
O=C1NC(=O)N(Cc2ccc(F)cc2)C(=O)/C1=C\c1ccc(N2CCCC2)cc1,n,n,n,n,n,n,
NC1=NC(=O)C(c2ccccc2)O1 (centres undefined),x,x,n,n,x,n,
O=c1[nH]c(=O)n(C2CCCCC2)c(O)c1/C=C/C=Nc1ccccc1,n,n,n,n,n,n,
N#CC(C#N)=NNc1ccc(-n2ccc(C(F)(F)F)n2)cc1,n,n,n,44,n,n,S1P3 antag-2=45
O=C(c1ccc(F)cc1)C(Cc1ccccc1)N1CCCCC1 (centres undefined),n,n,n,n,n,n,
CCc1cccc(CC)c1NC(=S)N1CC2CC(C1)c1cccc(=O)n1C2 (centres undefined),n,n,n,n,n,n,
CN1CCN(C(=O)OC2c3nccnc3C(=O)N2c2ccc(Cl)cn2)CC1 (centres undefined),n,n,n,110,n,n,
COc1cc2c(cc1OC)[C@@H]1C(=O)c3ccc4c(c3O[C@@H]1CO2)C[C@H](C(C)C)O4,n,n,n,38,n,n,S1P3 antag-2=36
O=C(Nc1ccc(Cl)cc1C(=O)c1ccccc1Cl)c1ccco1,n,n,n,x,x,n,
Cc1ccc(/C=C2\C(=O)NC(=S)N(c3ccccc3F)C2=O)s1,-3.7,n,n,n,n,n,
COc1ccc(/C=C2/C(=O)NC(=S)N(C3CC3)C2=O)cc1CN1C(=O)c2ccccc2C1=O,-3.6,n,n,n,n,n,
